Screening results (PubChem)
STAT3 act: increases IL-6 driven STAT3 reporter signal | U3A cells, IL-6 STAT3-luciferase reporter, luminescence; 100% = signal with IL-6 EC80 alone | activation (% of control), % at 5.6 µM | 190,000 tested, 0.91% active;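 active = activation above the screen-wide mean of compound activation plus 3 SD, cut at about 130% in these data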
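system = STAT3-luciferase reporter U3A cells | reagent = IL-6 stimulus at 33 ng/mL final | timing = 1 h compound pre-exposure, 6 h IL-6 stimulation, 37 °C | measured by = luminescence | evaluation = % activation versus median of IL-6-stimulated wells | control set = IL-6-only wells as 100% reference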
STAT1 inh: inhibitors of IFN-gamma induced STAT1 signaling; NIH 3T3 STAT1-luciferase reporter, luminescence; inhibition, % at 5.5 µM; 200,000 tested, 0.35% active;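 active = inhibition above a set limit, the mean inhibition across all tested compounds plus 3 SD, cut at about 34% in these data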
STAT3 inh: STAT3 signaling inhibition | U3A cells, IL-6 STAT3-luciferase reporter, luminescence; host cell line lacks STAT1 | inhibition, % at 5.5 µM | 190,000 tested, 0.89% active;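 active = inhibition above the mean inhibition across all screened compounds plus 3 SD, cut at about 44% in these data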
NF-kB expr up: compounds increasing NF-kB expression in human neuronal cells. NF-kB reporter expression; active compounds read high. fold change at 12.5 µM. 190,000 tested, 1.6% active. AID 1239; in the data active = fold change above about 3.3
STAT1 act: increases IFN-gamma driven STAT1 reporter signal | activation (% of control), % at 5.5 µM | NIH 3T3 STAT1-luciferase reporter, luminescence; 100% = IFN-gamma alone, no compound | 200,000 tested, 2.6% active;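 active = activation above the screen-wide mean activation plus 3 SD, cut at about 130% in these data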
APP 5'UTR act: activates APP 5'UTR luciferase reporter. 190,000 tested, 1% active. activation, % at 2 µM. SH-SY5Y APP 5'UTR luciferase reporter, luminescence; zero percent = DMSO vehicle wells;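 active = activation above a set limit, based on mean plus 3 SD of controls, cut at about 140% in these data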
Each line names hits and unclear results; the compound was inactive in the other large screens. Only some compounds are listed: those with a hit (about 4.9% of all), similar ones and a draw of the others.

O=C(/C=C/c1nc2ccccc2s1)N1CCCCCC1	STAT1 act 132
COc1ccccc1/C=N/Nc1nncc2ccccc12	STAT1 act 150
COc1ccccc1-c1c(C)oc2cc(OCC(=O)OCc3ccccc3)ccc2c1=O	none
Cc1ccsc1/C=N/NC(=O)Cn1cnc2ccccc21	none
Cn1c(CCc2nc3ccccc3[nH]2)nnc1SCC#N	none
O=c1cc(-c2ccccc2)nc2nc(-c3ccccc3)[nH]n12	STAT3 act 159, STAT1 act 156
CC(C)C1COC(c2cccc3ccccc23)=N1 (stereo not drawn)	NF-kB expr up 3.7, STAT1 act 143
CCOC(=O)c1ccc(COC(=O)c2ccc(-c3nnc(-c4ccccc4)o3)cc2)o1	STAT1 act 130 (no result: NF-kB expr up)
O=C(O)Cn1cc(/C=c2/sc3nc4ccccc4n3c2=O)c2ccccc21	STAT1 act 131
Cc1cc(-c2nc3cccnc3s2)ccc1NS(=O)(=O)c1cccs1	STAT1 act 146 (no result: STAT3 act, STAT3 inh)
O=C(Nc1ccc(N2CCOCC2)c([N+](=O)[O-])c1)c1ccco1	STAT1 act 132
COc1cc(CNCCNC(=O)c2nonc2N)ccc1OCc1ccc(Cl)cc1	none
Cc1ccc(OCCn2cnc3c(N)ncnc32)cc1	STAT1 act 129.2
CCOC(=O)c1sc(-c2ccccc2)cc1N	STAT1 act 132.1
COc1ccc(C(=O)NC(=S)N2CCN(C)CC2)cc1Br	none
COC(=O)c1ccc(OCC(=O)c2ccccc2)cc1	NF-kB expr up 4.1, STAT1 act 139
CC(=O)c1ccc(NC(=O)Nc2ccc3c(c2)nc(C)n3C)cc1	none
Cn1c2ccccc2c2ncn(Cc3ccco3)c(=O)c21	none
O=c1[nH]c(CSc2ccccn2)nc2ccccc12	STAT1 act 134.9
CCCCSc1cnn(-c2ccccc2)c(=O)c1SCCCC	none
c1ccc(-c2noc(-c3ccco3)n2)nc1	STAT1 act 137, APP 5'UTR act 192
O=C(CSc1nncs1)NCc1ccc(F)cc1	none
O=C1c2c([N+](=O)[O-])cc([N+](=O)[O-])cc2S(=O)N1Cc1ccccc1 (stereo not drawn)	none
O=C(CSCc1ccccc1Cl)Nc1ccc2c(c1)OCCO2	APP 5'UTR act 137
O=C(Nc1ccc2c(c1)OCCO2)c1cnc2ccccn2c1=O	STAT1 act 154 (no result: NF-kB expr up)
Cc1ccc(/C=N/NC(=O)c2ccoc2C)s1	STAT1 act 139.2
CCN1CCN(C(=O)c2ccc(-c3nc4ccccc4s3)s2)CC1	NF-kB expr up 4.2, STAT1 act 130
Cc1ccc(-n2nnc(-c3cccnc3Cl)n2)cc1	NF-kB expr up 8.6, APP 5'UTR act 204 (no result: STAT3 act, STAT3 inh)
O=C(Nc1ccc2c(c1)OCO2)c1ccc2c(c1)OCO2	NF-kB expr up 8, STAT1 act 132, APP 5'UTR act 138
O=C(N/N=C/C(Cl)=C/c1ccccc1)c1ccncc1	none
CC(=O)c1ccc2c(c1)Cc1cc(C(C)=O)ccc1-2	STAT1 act 146
COc1ccc(NC(=S)Nc2ccc(S(=O)(=O)N3CCOCC3)cc2)c(OC)c1	none
O=C(O)CCC(=O)Nc1nc2ccccc2s1	none
Cc1ccc(NC(=O)CSc2nc3c([nH]c4ccccc43)c(=O)n2C)cc1	none
CN(C)/C=N/c1ncn(-c2ncc(C(F)(F)F)cc2Cl)n1	STAT1 act 133
COc1ccc2oc(C(=O)NC(C)(C)C)c(C)c2c1	STAT1 act 146
CC(=O)c1nnn(-c2ccc([N+](=O)[O-])cc2C)c1C	none
O=C(Cc1c(O)c2ccccc2[nH]c1=O)NC1CCCCCC1	none
Cc1nc2sc(-c3ccccc3)cc2c(=O)n1/N=C/N(C)C	STAT1 act 147.2
C=CCNc1nc(Nc2ccc(OC)cc2OC)nc(OCC)n1	none
COc1ccc(N(CC(=O)NCCSc2ccccn2)S(C)(=O)=O)cc1	none
CCOc1ccc(NC(=O)CSc2nc3c([nH]c4ccccc43)c(=O)n2C)cc1	STAT3 act 134
Cc1csc(Nc2ccccc2)n1	none
COC(=O)c1ccc(/C=C/c2ccc3cccc(OC(C)=O)c3n2)cc1	NF-kB expr up 3.7
O=S(=O)(Nc1ccc(-c2nc3cccnc3s2)cc1)c1cccs1	none
COc1cc(NC(=O)c2cc3nc(C)cc(C)n3n2)c(OC)cc1Cl	STAT1 act 132
CCNC(=S)Nc1ccc(-c2nc3ccccc3[nH]2)cc1	STAT1 act 132
NNc1nc(-c2ccccc2Cl)nc2sc3c(c12)CCCC3	NF-kB expr up 3.31
CC(=O)N1CCc2cc(S(=O)(=O)NCCC3=CCCCC3)ccc21	STAT3 inh 65 (no result: NF-kB expr up)
Cc1cc(C)nc(Nc2n[nH]c(-c3ccccc3C)n2)n1	STAT1 act 135
Cc1cccc(N2NC(=O)/C(=C/c3ccc(-c4ccc(Cl)c(C(=O)O)c4)o3)C2=O)c1	NF-kB expr up 3.9
O=[N+]([O-])c1nn(-c2ccc3c(c2)OCCO3)n(O)c1=Nc1ccccc1	STAT1 inh 45.9, STAT3 inh 90.3
O=C(Nc1ccc2c(c1)OCO2)Nc1ccc(Br)cn1	STAT1 act 149.1
Cc1ccc(C(=O)Oc2oc(-c3ccccc3)nc2C=Nc2ccc(N(C)C)cc2)cc1	STAT1 act 149.0, APP 5'UTR act 145.9
O=C(Nc1ccc(N2CCCCC2)c(C(=O)O)c1)c1ccco1	none
O=C(CCSc1ccccc1)NC1CCCCCC1	STAT1 act 144
Cc1ccc(Nc2nc3ccccc3o2)cc1F	STAT1 act 133, APP 5'UTR act 136
COC(=O)c1ccc(OCCOc2ccc(C(=O)OC)cc2)cc1	none
COc1ccc(C(=O)N/C(=C\c2ccco2)C(=O)NC2CCS(=O)(=O)C2)cc1 (stereo not drawn)	none
O=C(Nc1ccccc1)Nc1cccc2nsnc12	NF-kB expr up 4.3, STAT1 act 140
COc1ccc(-c2[nH]ncc2N=Nc2ccccc2)cc1	STAT1 act 130
O=C(COc1ccccc1Br)NC1CCCC1	none
Oc1csc(Cc2nc(-c3ccccc3F)cs2)n1	STAT1 act 143.7
COc1ccc(-n2cc(C#N)c(=O)[nH]c2=O)cc1	none
COc1cc(/C=N/Nc2nc3ccccc3[nH]2)ccc1O	none
CN(CC(=O)Nc1ccc(F)cc1)CC(=O)Nc1ccc(F)c(F)c1F	none
CCOC(=O)c1n[nH]c2ccccc12	none
Cc1ccc2c(CN3CCC(C)CC3)cc(=O)oc2c1	NF-kB expr up 4.1, STAT1 act 138
CC12CCC(C(=O)Nc3nc4ccc(Br)cc4s3)(OC1=O)C2(C)C (stereo not drawn)	STAT1 act 138
O=C(N/N=C/c1ccc2c(c1)OCO2)c1cc(-c2ccccc2)nc2ccccc12	none
Cc1cc(/C=C(\C#N)C(=O)O)c(C)n1C1CC1	none
COc1ccc(-c2cc(-c3ccccc3)c(C#N)c(S(C)=O)n2)cc1 (stereo not drawn)	NF-kB expr up 3.58 (no result: APP 5'UTR act)
Cc1ccccc1-n1c(C)cc(/C=C(\C#N)C(=O)NCC2CCCO2)c1C (stereo not drawn)	STAT1 act 149
Cc1cc(NC(=O)CSc2nnc(C)n2-c2ccccc2C)no1	none
O=C(COc1ccc(Br)cc1Br)NC(=O)NC1CCCC1	NF-kB expr up 3.4, STAT1 act 142
O=C(NC(c1ccccc1)c1ccccc1)c1ccc(=O)[nH]n1	none
COc1ccc(Cc2nnc(SCC(=O)N3CCCCC3)o2)cc1	none
